Laboratory results taken from PMC7893792 (ACS Omega, 2021).

Tests used:
rOat1 = target: T1, rOat1 (Rattus norvegicus, UniProt O35956); assay: 6-CF uptake by rOat1-expressing HEK293 cells; type: cell-based
T1 sequence (O35956 1-551): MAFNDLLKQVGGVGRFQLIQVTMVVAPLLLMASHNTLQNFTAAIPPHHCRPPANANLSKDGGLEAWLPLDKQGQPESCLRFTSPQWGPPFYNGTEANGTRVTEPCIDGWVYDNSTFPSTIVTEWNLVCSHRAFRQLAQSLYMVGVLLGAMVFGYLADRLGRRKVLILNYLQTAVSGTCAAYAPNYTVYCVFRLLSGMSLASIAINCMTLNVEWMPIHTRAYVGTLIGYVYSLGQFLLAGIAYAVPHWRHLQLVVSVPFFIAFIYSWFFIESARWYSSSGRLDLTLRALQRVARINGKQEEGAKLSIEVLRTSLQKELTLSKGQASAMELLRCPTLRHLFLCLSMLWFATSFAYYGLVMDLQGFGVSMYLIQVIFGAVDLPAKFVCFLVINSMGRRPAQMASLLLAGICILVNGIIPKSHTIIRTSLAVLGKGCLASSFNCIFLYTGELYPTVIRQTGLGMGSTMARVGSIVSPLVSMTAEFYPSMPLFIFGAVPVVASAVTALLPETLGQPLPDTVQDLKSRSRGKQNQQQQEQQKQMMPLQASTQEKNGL

hOAT3 [1] = target: T2, hOAT3 (Homo sapiens, UniProt Q8TCC7); conditions: cited from earlier work
T2 sequence (Q8TCC7 1-542): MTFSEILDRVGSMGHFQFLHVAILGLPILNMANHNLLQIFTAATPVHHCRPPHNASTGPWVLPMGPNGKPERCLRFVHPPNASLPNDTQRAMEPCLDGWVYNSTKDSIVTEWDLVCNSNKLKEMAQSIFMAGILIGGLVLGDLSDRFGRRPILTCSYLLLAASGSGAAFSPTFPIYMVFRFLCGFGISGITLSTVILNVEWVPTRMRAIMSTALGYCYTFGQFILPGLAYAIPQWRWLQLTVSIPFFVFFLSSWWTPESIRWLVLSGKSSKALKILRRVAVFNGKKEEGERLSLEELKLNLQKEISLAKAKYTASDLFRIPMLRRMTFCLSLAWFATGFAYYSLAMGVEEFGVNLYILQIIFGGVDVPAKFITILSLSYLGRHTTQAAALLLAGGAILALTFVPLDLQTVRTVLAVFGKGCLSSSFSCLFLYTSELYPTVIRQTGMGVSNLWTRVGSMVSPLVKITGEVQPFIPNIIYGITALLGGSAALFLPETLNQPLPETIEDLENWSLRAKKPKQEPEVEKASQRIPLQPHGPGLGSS

rOat3 = target: T3, rOat3 (Rattus norvegicus, UniProt Q9R1U7); assay: 6-CF uptake by rOat3-expressing HEK293 cells; type: cell-based; conditions: for inhibition at 100 µM: HEK293, pH 7.4, read-out: Inhibition of rOat3-mediated 6-CF uptake
T3 sequence (Q9R1U7 1-536): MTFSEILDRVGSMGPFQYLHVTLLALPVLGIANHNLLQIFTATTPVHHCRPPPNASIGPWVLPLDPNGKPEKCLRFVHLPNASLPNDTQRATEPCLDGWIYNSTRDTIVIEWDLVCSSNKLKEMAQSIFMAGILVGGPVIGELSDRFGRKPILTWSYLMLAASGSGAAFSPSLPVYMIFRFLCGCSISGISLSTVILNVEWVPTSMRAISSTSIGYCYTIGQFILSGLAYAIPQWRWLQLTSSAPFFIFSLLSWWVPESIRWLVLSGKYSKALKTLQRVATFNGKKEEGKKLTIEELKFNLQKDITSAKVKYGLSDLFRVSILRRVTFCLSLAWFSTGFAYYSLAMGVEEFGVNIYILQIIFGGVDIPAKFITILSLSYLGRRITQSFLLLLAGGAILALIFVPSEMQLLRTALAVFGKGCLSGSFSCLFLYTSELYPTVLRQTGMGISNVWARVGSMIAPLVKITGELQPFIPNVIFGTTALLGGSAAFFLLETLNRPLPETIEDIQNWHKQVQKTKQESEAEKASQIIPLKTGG

[2] = Plasma concentration and urinary excretion of 6-CF in rats; type: in vivo; conditions: male, Wistar/ST, rat, iv, 1 mg/kg
Method in brief: (§1)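 Male Wistar/ST rats (7 weeks) were anesthetized with ethyl carbamate/α-chloralose, with femoral artery, vein and bladder catheters. 5% mannitol iv bolus 2.5 mL/kg, then 0.03 mL/min infusion. After 20 min, 6-CF 1 mg/kg iv bolus ± test compound 60 mg/kg, saline vehicle. Plasma sampled 1–60 min, urine 0–60 min; fluorescence read-out. AUC0–60 by trapezoidal rule; CLr = 60-min urinary amount/AUC0–60; mean ± SD, 6–8 rats.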

hOAT1 [3] = target: T4, hOAT1 (Homo sapiens, UniProt Q4U2R8); conditions: cited from earlier work
T4 sequence (Q4U2R8 1-563): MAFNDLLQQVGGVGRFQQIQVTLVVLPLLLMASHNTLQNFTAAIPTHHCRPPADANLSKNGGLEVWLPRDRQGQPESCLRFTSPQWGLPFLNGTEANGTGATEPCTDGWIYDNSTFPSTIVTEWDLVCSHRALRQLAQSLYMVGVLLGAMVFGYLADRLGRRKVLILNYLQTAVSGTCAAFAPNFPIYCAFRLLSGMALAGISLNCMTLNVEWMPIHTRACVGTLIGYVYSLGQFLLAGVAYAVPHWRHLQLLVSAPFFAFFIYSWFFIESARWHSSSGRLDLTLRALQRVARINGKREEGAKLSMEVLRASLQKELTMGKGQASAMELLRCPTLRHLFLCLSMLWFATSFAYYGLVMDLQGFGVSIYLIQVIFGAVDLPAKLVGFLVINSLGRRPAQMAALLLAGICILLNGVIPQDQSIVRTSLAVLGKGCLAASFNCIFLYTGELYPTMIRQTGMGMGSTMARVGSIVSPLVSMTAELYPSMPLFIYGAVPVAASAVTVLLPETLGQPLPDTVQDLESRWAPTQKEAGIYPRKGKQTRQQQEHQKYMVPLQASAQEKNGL

renal Oats = assay: Plasma concentration and urinary excretion of 6-CF in rats; type: in vivo; conditions: rat; for Decrease of the renal clearance (CLr) of 6-CF: vs control, probenecid 100 mg/kg, EGCG 60 mg/kg, 2% D-malate
Method in brief: as §1

Renal parameters = type: in vivo; conditions: rat; for BUN / Ccr: iv probenecid 100 mg/kg, EGCG 60 mg/kg or 2% D-malate; for Change in blood urea nitrogen (BUN) / Change in creatinine clearance (Ccr): vs control, Dunnett's test
Method in brief: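 Anesthetized, catheterized male Wistar/ST rats on iv 5% mannitol (2.5 mL/kg bolus, 0.03 mL/min infusion; ± 2% D-malate) received 6-CF 1 mg/kg iv alone or with reference inhibitor 100 mg/kg or test compound 60 mg/kg. BUN measured with a colorimetric urea kit; plasma and urine creatinine by kit. Ccr = urinary creatinine excretion rate ÷ plasma creatinine. One-way ANOVA, Dunnett's test vs control.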

hOAT3 [4] = target: T2, hOAT3; assay: 6-CF uptake by hOAT3-expressing HEK293 cells; type: cell-based; conditions: for inhibition at 100 µM: HEK293, pH 7.4, read-out: Inhibition of hOAT3-mediated 6-CF uptake
Method in brief: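 After 10 min preincubation at 37 °C in Waymouth buffer pH 7.4, cells took up 1 μM 6-CF with test compound for 2 min, then ice-cold PBS wash, 1% SDS lysis, fluorescence. Vector uptake subtracted. Inhibition type: 6-CF 1–100 μM ± 0.1 mM test compound, Eadie–Hofstee plot; mean ± SE, n = 3–4.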

hOAT1 [5] = target: T4, hOAT1; assay: 6-CF uptake by hOAT1-expressing HEK293 cells; type: cell-based
hOAT1 [6] = target: T4, hOAT1; conditions: cited from earlier work; remark: listed apart in the source
mouse Oat3 = conditions: cited from earlier work
[7] = substrate: O=C(O)c1ccc(C(=O)O)c(-c2c3ccc(=O)cc-3oc3cc(O)ccc23)c1; assay: 6-CF uptake by rOat1-expressing HEK293 cells; type: cell-based, rat; conditions: other: HEK293-rOat1, 2 min, 37 °C, pH 7.4, 1-100 μM 6-CF
[8] = EGCG 60 mg/kg iv with 6-CF 1 mg/kg
[9] = compound 100 μM, 6-CF 1 μM, 2 min, 37 °C, pH 7.4

O=C(O)c1ccc(C(=O)O)c(-c2c3ccc(=O)cc-3oc3cc(O)ccc23)c1 [6-CF, 6-carboxyfluorescein]
Vmax of 6-CF uptake (rOat1; HEK293-rOat1, 2 min, 37 °C, pH 7.4): 131 ± 3 pmol/mg/2 min | Vmax of 6-CF transport (hOAT3 [1]): 70.0 ± 3.2 pmol/mg/2 min | Km (hOAT3 [1]; read-out: Km of 6-CF transport): 38.4 ± 4.2 µM | Vmax of 6-CF uptake (rOat3; HEK293-rOat3, 2 min, 37 °C, pH 7.4): 35.3 ± 1.3 pmol/mg/2 min | CL renal ([2]; plasma and urine): 18.3 ± 6.8 mL/min/kg | AUC(0-t) ([2]; plasma): 573 ng·h/mL | Vmax of 6-CF transport (hOAT1 [3]): 125.1 ± 1.6 pmol/mg/2 min | Km (hOAT1 [3]; read-out: Km of 6-CF transport): 6.94 ± 0.33 µM

O=C(O)C[C@@H](O)C(=O)O [D-malate]
Decrease of the renal clearance (CLr) of 6-CF (renal Oats): ~4 fold | BUN (Renal parameters): 11.4 ± 1.1 mg/dL | Ccr (Renal parameters): 2.92 ± 0.66 mL/min/kg | Change in blood urea nitrogen (BUN) (Renal parameters): no significant change | Change in creatinine clearance (Ccr) (Renal parameters): no significant change

O=C(O[C@@H]1Cc2c(O)cc(O)cc2O[C@@H]1c1cc(O)c(O)c(O)c1)c1cc(O)c(O)c(O)c1 [EGCG, (−)-epigallocatechin-3-gallate]
Type of inhibition (rOat1; rOat1, Eadie-Hofstee plot): competitive inhibition | Type of inhibition (rOat3; rOat3, Eadie-Hofstee plot): competitive inhibition | Increase of 6-CF AUC0–60 (renal Oats; [8]): ~2.2 fold | Increase of the plasma concentration of 6-CF at 60 min (renal Oats; [8]): ~8 fold | Decrease of the renal clearance (CLr) of 6-CF (renal Oats): ~2.6 fold | Type of inhibition (hOAT3 [4]; hOAT3, Eadie-Hofstee plot): competitive inhibition | Type of inhibition (hOAT1 [5]; hOAT1, Eadie-Hofstee plot): mixed-type inhibition | BUN (Renal parameters): 11.9 ± 1.3 mg/dL | Ccr (Renal parameters): 2.58 ± 0.82 mL/min/kg | Change in blood urea nitrogen (BUN) (Renal parameters): no significant change | Change in creatinine clearance (Ccr) (Renal parameters): no significant change

CC[N+](CC)(CC)CC [TEA, tetraethylammonium]
Inhibition of rOat1-mediated 6-CF uptake (rOat1; [9]): no effects | Inhibition of rOat3-mediated 6-CF uptake (rOat3; [9]): no effects | Inhibition of hOAT3-mediated 6-CF uptake (hOAT3 [4]; [9]): no effects | Inhibition of hOAT1-mediated 6-CF uptake (hOAT1 [5]; [9]): no effects

Nc1ncnc2c1ncn2CCOCP(=O)(O)O [adefovir]
Inhibitory effect, OAT1 compared with OAT3 (rat) (rOat1; 100 μM, rOat1 vs rOat3 plot): higher for OAT1 than those for OAT3 | Inhibitory effect, OAT1 compared with OAT3 (human) (hOAT1 [5]; 100 μM, hOAT1 vs hOAT3 plot): higher for OAT1 than those for OAT3

O.Oc1cc(O)c2c(c1)O[C@H](c1ccc(O)c(O)c1)[C@@H](O)C2 [catechin]
Interaction with hOAT1 (hOAT1 [6]): did not interact

O=C(O[C@@H]1Cc2c(O)cc(O)cc2O[C@@H]1c1ccc(O)c(O)c1)c1cc(O)c(O)c(O)c1 [epicatechin gallate]
Inhibition of mouse Oat3 (mouse Oat3): inhibit

Oc1cc(O)c2c(c1)O[C@H](c1ccc(O)c(O)c1)[C@H](O)C2 [epicatechin]
Interaction with hOAT1 (hOAT1 [6]): did not interact | Inhibition of mouse Oat3 (mouse Oat3): inhibit

CCCN(CCC)S(=O)(=O)c1ccc(C(=O)O)cc1 [probenecid]
inhibition at 100 µM (rOat3): > 80% | Decrease of the renal clearance (CLr) of 6-CF (renal Oats): ~6 fold | inhibition at 100 µM (hOAT3 [4]): > 80% | BUN (Renal parameters): 12.6 ± 0.7 mg/dL | Ccr (Renal parameters): 2.51 ± 0.78 mL/min/kg | Change in blood urea nitrogen (BUN) (Renal parameters): no significant change | Change in creatinine clearance (Ccr) (Renal parameters): no significant change

CCCCC[C@H](O)/C=C/[C@H]1[C@H](O)CC(=O)[C@@H]1C/C=C\CCCC(=O)O [prostaglandin E2]
inhibition at 100 µM (rOat3): > 80% | inhibition at 100 µM (hOAT3 [4]): > 80%

B1: rOat1 (Rattus norvegicus) (protein)
chain: T1 sequence (O35956 1-551)
Km [7]: 6.68 ± 0.62 µM
